# CHOP UPR activ: activators of apoptotic CHOP UPR arm, primary screen, cell-based, CHO-CHOP luciferase reporter, luminescence, uHTS; AID 449763, 2010; 0.34% of 330,000 active; UPR activation; percent of tunicamycin response over DMSO baseline; activation, % at 10 µM;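 active = at 10 µM dose, activation of 40% or more, normalized to positive control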;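 also: 100% = tunicamycin at 10 µg/mL and 0% = DMSO alone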
#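 Material: CHO-CHOP cells, stable luciferase reporter of PERK-eIF2a-CHOP signalling; quantity: 500 reporter cells seeded per well; buffer or medium: F12 medium containing 10% fetal bovine serum; compound: one dose, 10 µM in 0.5% DMSO; incubation: 6 h compound treatment, 37 °C; measured by: Steady-Glo luciferase luminescence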
# T cruzi repl: inhibitors of intracellular T. cruzi growth, primary screen, luminescence, NIH3T3 host cells. inhibition, % (concentration not given with the values). 1.4% of 300,000 active. T. cruzi beta-gal in NIH3T3, 90 h. AID 1885, 2009;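 active = mean inhibition across valid replicates above about 55%, limit read from the data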;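 also: signal also drops with host cell toxicity which is not excluded here; 0% = plate median of DMSO wells and 100% = zero luminescence signal; higher percent means less beta-gal luminescence so fewer parasites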
#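 System – NIH/3T3 host cells with β-galactosidase reporter T. cruzi · Doses – single 50 nL compound addition per well in DMSO · Reagent – 5000 T. cruzi trypomastigotes/well · Medium – Low-serum DMEM with 2% FBS · Timing – ≥90 h infection period, 3 h prior cell attachment · Evaluation – parasite load inhibition, % · Technique – GalScreen luminescence, 60 min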
# Mdm2 MdmX PPI: inhibitors of human Mdm2-MdmX association, primary screen, cell-based, luminescence, split luciferase, SaOS-2, uHTS; Protein Mdm4 (Homo sapiens) + E3 ubiquitin-protein ligase Mdm2 (Homo sapiens), …; SaOS-2 split-luciferase Mdm2/MdmX complementation; inhibition, % at 8 µM; 3% of 330,000 active; AID 485346, 2010;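 active = inhibition of at least 50% at 8 µM in the primary screen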
# Target sequence (O15151 whole entry, looked up): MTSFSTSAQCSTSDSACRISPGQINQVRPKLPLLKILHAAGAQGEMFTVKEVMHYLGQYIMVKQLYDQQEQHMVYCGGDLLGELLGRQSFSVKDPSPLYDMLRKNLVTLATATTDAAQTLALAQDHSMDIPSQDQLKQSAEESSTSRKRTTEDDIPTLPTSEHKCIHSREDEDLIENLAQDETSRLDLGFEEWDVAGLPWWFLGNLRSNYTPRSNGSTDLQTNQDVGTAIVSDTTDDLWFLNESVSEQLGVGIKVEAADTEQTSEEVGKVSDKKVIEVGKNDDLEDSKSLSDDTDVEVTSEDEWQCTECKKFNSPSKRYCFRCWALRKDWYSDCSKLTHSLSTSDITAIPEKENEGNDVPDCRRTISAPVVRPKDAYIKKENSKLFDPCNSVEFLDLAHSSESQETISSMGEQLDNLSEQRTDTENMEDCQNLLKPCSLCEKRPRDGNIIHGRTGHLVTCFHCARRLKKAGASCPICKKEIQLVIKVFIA
# Target sequence (Q00987 whole entry, looked up): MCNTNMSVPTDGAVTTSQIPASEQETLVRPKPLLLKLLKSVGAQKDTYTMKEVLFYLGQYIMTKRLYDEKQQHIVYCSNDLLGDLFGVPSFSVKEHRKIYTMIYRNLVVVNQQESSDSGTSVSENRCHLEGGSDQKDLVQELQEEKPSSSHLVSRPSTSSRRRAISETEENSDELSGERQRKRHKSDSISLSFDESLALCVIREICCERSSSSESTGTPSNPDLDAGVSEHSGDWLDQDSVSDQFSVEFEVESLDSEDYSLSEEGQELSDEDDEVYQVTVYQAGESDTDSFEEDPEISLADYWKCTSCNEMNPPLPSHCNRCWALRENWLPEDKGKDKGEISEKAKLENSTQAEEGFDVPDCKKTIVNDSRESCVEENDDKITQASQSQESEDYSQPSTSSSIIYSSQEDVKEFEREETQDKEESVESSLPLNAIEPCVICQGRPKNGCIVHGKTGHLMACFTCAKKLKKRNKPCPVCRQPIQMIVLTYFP
# Beta cell apopt: inhibitors of cytokine-induced beta cell apoptosis, primary screen, luminescence | INS-1E cytokine-induced death, ATP luminescence, 48 h; percent of positive-control rescue, neutral wells zero | protection from apoptosis, % (no concentration beside the values) | 0.8% of 300,000 active;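 active = Every replicate reaches about 75%, or at least half do and their mean reaches it too, limit read from the data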;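 also: 0% = cytokine-treated negative control wells and 100% = positive control rescue; higher means more ATP so stronger rescue from cytokine killing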
# XBP1 UPR activ: activators of adaptive XBP1 UPR arm, primary screen, cell-based, CHO-XBP1 luciferase reporter, luminescence, uHTS; 0.33% of 330,000 active; IRE1-XBP1 UPR activation; percent of tunicamycin response, DMSO as zero; activation, % at 20 µM;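 active = versus positive control, 20 µM dose yields 30% or more activation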;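 also: 100% = tunicamycin at 10 µg/mL and 0% = DMSO only wells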
#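 Test system: CHO-XBP1 luciferase reporter cells | Buffer or medium: Serum-containing F12 medium, 10% FBS | Schedule: 6 h compound exposure at 37 °C, 5% CO2 | Detection: Steady-Glo luciferase glow luminescence, 10 min after reagent addition | Read-out basis: Activation, % of tunicamycin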
# CSC inhib: cancer stem cell viability inhibitors, primary screen, luminescence; cancer stem cell-like cells viability; inhibition, % at 7.5 µM; 1.1% of 300,000 active; in the data active = inhibition above about 75%; tested in HMLE shEcad cells
# Mdm2 MdmX conf: Mdm2-MdmX complex disruptors, retested hits, confirmation, luminescence, single concentration. shares compounds with Mdm2 MdmX PPI. Mdm2-MdmX binding, luminescent assay. inhibition, % at 8 µM. 55% of 10,000 active; in the data active = inhibition above about 40%
# Full FLuc ctr: full-length luciferase signal inhibition, confirmation, counter-screen for Mdm2/MdmX interaction inhibitor project, cell-based, single concentration, SaOS-2. inhibition, % at 8 µM. shares compounds with Mdm2 MdmX PPI. SaOS-2 full-length luciferase counterscreen, luminescence. 77% of 6,200 active;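 active = mean inhibition at 8 µM reaching about 37%, which flags the compound as non-specific, limit read from the data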;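 also: p53-null SaOS-2 cells with luciferase driven by a doxycycline-inducible promoter; compound on cells about two nights before reading with doxycycline added after day one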
# An asterisk follows results filed as active; x = no result shown. In the library only some 5% were active in any assay of this set; here they are far more common.
SMILES,CHOP UPR activ,T cruzi repl,Mdm2 MdmX PPI,Beta cell apopt,XBP1 UPR activ,CSC inhib,Mdm2 MdmX conf,Full FLuc ctr
CCCCC(=O)Nc1c(C)cc(C)cc1Cl,-0.7,-1.3,-0.1,-7.9,-0.5,-8.7,x,x
O=C(/C=C/c1ccccc1)c1ccccc1,3.9,-12.9,17.6,-7.7,9.7,14.8,x,x
COc1ccc(Nc2oc(COc3ccc(C)cc3)nc2C#N)cc1,2.7,31.7,59.1*,0.6,3.0,-4.9,73.6*,60.6*
C/C(=N\Nc1ccc2nncn2n1)c1ccccn1,-3.0,63.4*,80.7*,79.6*,-1.6,98.5*,84.4*,47.8*
O=C(Cc1ccccc1)Nc1ncnc2c1C(c1ccccc1)c1c(ccc3ccccc13)O2 (stereo not drawn),6.4,x,90.0*,13.2,4.0,42.0,23.2,x
O=C(CSc1nnnn1-c1cccc2ccccc12)Nc1ccc(C(=O)O)cc1,-2.6,-5.6,-2.5,-7.3,-5.1,-13.3,x,x
COC(=O)c1ccc(N/C(C)=C/C(=O)c2ccc(C)o2)cc1,2.4,-10.2,12.2,-7.6,1.0,-2.3,x,x
O=C(Nc1cc(C(F)(F)F)cc(C(F)(F)F)c1)Nc1cnn(-c2ccc([N+](=O)[O-])cc2)c1C(F)(F)F,24.7,-6.6,100.3*,115.7*,17.3,101.9*,93.3*,60.0*
Cc1c(Cl)cccc1N=C1SCCN1C(=O)CN1C(=O)NC2(CCCC2)C1=O,3.1,-5.7,77.6*,-8.9,2.1,-4.4,45.1*,68.7*
COc1ccc(Cc2nnc(NC(C)=O)s2)cc1,-2.0,2.1,12.1,-1.6,-0.9,-0.2,x,x
COc1cccc(/C=C2\SC(=S)N(CCCC(=O)N3CCCCC3)C2=O)c1,1.2,-4.8,87.8*,-51.2,-6.0,8.3,62.5*,22.9
O=C(Cc1ccccc1)NS(=O)(=O)c1ccc(N=NN2CCOCC2)cc1,-2.6,3.8,86.5*,-4.1,-1.9,0.8,-13.8,x
CC(=O)c1ccc(-c2cccc([C@H]3[C@@H]4C=CC[C@@H](C)[C@@H]4C(=O)N3Cc3ccccc3)c2)cc1,3.8,x,28.0,x,1.9,x,x,x
COc1ccc2cc(C(=O)C3CCCN(Cc4cnc(C)s4)C3)ccc2c1 (stereo not drawn),2.3,15.7,17.0,12.6,-0.1,-5.4,x,x
Cc1cccc(/C=N/NC(=O)c2c(-c3ccccc3)noc2C)c1O,-2.0,51.9,66.7*,92.3*,-2.9,-12.1,69.0*,35.6
COc1ccc(C(=O)Nc2cccc(-c3cnc4ccccc4n3)c2)cc1,2.0,-8.9,6.8,7.4,5.7,4.1,x,x
COc1ccc2ccc(=O)oc2c1CC(=O)C(C)C,-1.5,x,1.2,x,3.5,x,x,x
Cc1ccc(Cn2ccsc2=NC(=O)CCl)cc1,9.7,x,98.8*,37.7,4.2,-2.5,99.3*,59.0*
COc1ccc(CNCCC(c2ccc(F)cc2)c2ccc(OC(C)C)cc2)cc1OC (stereo not drawn),-0.9,43.1,92.6*,7.3,-1.1,20.6,34.0,75.5*
